Laboratory results: ChEMBL document CHEMBL1949657, “Chemical modification of the multitarget neuroprotective compound fisetin” (J Med Chem, 2012)
Activity calls are given as the source filed them.

Columns and labels:
HT-22 [1] = experiment: Neuroprotective activity in mouse HT22 cells assessed as reduction in IAA-induced ischemia after 24 hrs by MTT assay; type: functional, cell-based
Summary of the method: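 HT22 cells seeded at 5×10^3/well. Next day switched to DMEM + 7.5% DFCS with 20 μM IAA ± derivative doses for 2 h, then IAA-free medium with derivative for 20 h. MTT 2.5 μg/ml for 4 h at 37 °C, solubilised in DMF/SDS pH 4.7, A570 read. Controls for compound toxicity and assay interference. EC50 from dose series; tested twice, third time if EC50 < 1 μM.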

PC-12 = experiment: Neurotrophic activity in rat PC12 cells assessed as neurite outgrowth at 1 to 10 uM after 24 hrs; type: functional, cell-based
Summary of the method: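 PC12 cells in N2 medium given derivatives (1–10 μM) for 24 h, fisetin 10 μM as positive control. 100 cells counted in each of three fields. A cell scored positive with ≥1 neurite longer than one cell-body diameter. Tested twice; positives tested a third time.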

N9 = experiment: Antiinflammatory activity in mouse N9 cells assessed as reduction of LPS-induced microglial activation at 1 to 10 uM measured as nitrite level after 24 hrs by Griess reagent-based assay; type: functional; set-up: scale not given: the % may be the effect or the level left
Summary of the method: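 N9 microglia in DME with 7.5% DFCS, given 10 μg/ml LPS alone or with derivatives (1–10 μM) for 24 h. Medium spun to remove floating cells, then nitrite measured with Griess reagent, 10 min at room temperature, absorbance 550 nm. Fisetin 10 μM as positive control. Tested twice; positives tested a third time.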

HT-22 [2] = experiment: Neuroprotective activity against glutamate-induced GSH loss in mouse HT22 cells assessed as intracellular GSH level at 1 to 10 uM after 24 hrs; type: functional, cell-based
Summary of the method: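 HT22 cells given derivatives (1–10 μM) with 5 mM glutamate. After 24 h, cell extracts analysed for total intracellular GSH by chemical assay. Fisetin 10 μM as positive control. Tested twice; positives tested a third time.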

[3] = Antioxidant activity against ABTS radical assessed as trolox equivalent after 4 mins by TEAC assay; type: functional
Summary of the method: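 ABTS radical cation formed overnight with potassium persulfate and diluted to OD ~0.7 at 734 nm, then mixed with derivative in ethanol. Loss of A734 followed over 4 min. TEAC = slope of % absorbance inhibition vs concentration divided by the slope for Trolox.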

HT-22 [4] = experiment: Induction of Nrf2 expression in mouse HT22 cells from 1 to 4 hrs by immunoblotting; type: functional, cell-based
Summary of the method: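 Nuclear extracts taken from untreated and derivative-treated cells at 1, 2 and 4 h. Equal protein run on 10% SDS-PAGE, blotted to nitrocellulose (Ponceau-S loading check). Probed with anti-Nrf2 (1/1000) and anti-β-actin, HRP secondary, chemiluminescence. Tested twice; positives tested a third time.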

[5] = Mus musculus, HT-22, 24 h, read-out: EC50

Row | Compound | EC50 (HT-22 [1]; [5]) | Activity (PC-12) | Activity (N9) | Activity (HT-22 [2]) | Activity [3] | Activity (HT-22 [4]) | EC50 (HT-22 [1]; ht-22)
1 | Cc1cc2oc(-c3ccc(O)c(O)c3)c(O)c(=O)c2cc1C | 500 nM | inactive | 82% | inactive | 1.89 equiv | – | –
2 | CC(C)Oc1cc(-c2ccc(O)cc2O)nc2ccccc12 | 210 nM | inactive | 64% | inactive | 0.27 equiv | – | –
3 | Cc1cc2oc(-c3ccc(N4CCCC4)c(O)c3)c(O)c(=O)c2cc1C | 15 nM | Active | 21% | Active | 2.79 equiv | inactive | –
4 | CCOc1ccc(-c2oc3c(ccc4ccccc43)c(=O)c2O)cc1OCC | 300 nM | inactive | 13% | inactive | 0.15 equiv | – | –
5 | COc1cc(-c2ccc(N3CCCC3)cc2)nc2ccccc12 | – | inactive | 67% | inactive | 0.27 equiv | – | Not Active
6 | O=c1c(O)c(-c2ccc(O)c(O)c2)oc2ccc3ccccc3c12 | 250 nM | Active | 87% | inactive | 1.26 equiv | – | –
7 | COc1cc(-c2ccccc2)nc2ccccc12 | 750 nM | inactive | 6% | inactive | 0.12 equiv | – | –
8 | CC(C)Oc1cc(-c2ccc(O)c(O)c2)nc2ccccc12 | 20 nM | Active | 80% | Active | 0.18 equiv | – | –
9 | O=c1cc(-c2ccc(O)c(O)c2)oc2c1ccc1ccccc12 | 80 nM | Active | 55% | inactive | 0.18 equiv | – | –
10 | CCOc1ccc(/C=C/C(=O)c2ccc3ccccc3c2O)cc1OCC | – | inactive | 5% | inactive | 0.12 equiv | – | Not Active
11 | CCOc1cc(-c2ccc(O)c(O)c2)nc2ccccc12 | 20 nM | Active | 90% | Active | 0.9 equiv | – | –
12 | COc1cc(/C=C/C(=O)c2ccc3ccccc3c2O)ccc1OCc1ccccc1 | 500 nM | inactive | 9% | inactive | 0.15 equiv | – | –
13 | COc1cc(-c2oc3c(ccc4ccccc43)c(=O)c2O)ccc1O | > 500 nM | Active | 78% | inactive | 0.63 equiv | – | –
14 | COc1cc(-c2oc3c(ccc4ccccc43)c(=O)c2O)ccc1OCc1ccccc1 | 80 nM | Active | 88% | inactive | 0 equiv | – | –
15 | CN(C)c1ccc(-c2cc(=O)c3ccc4ccccc4c3o2)cc1 | 250 nM | inactive | 35% | inactive | 0.24 equiv | – | –
16 | Cc1cc(O)c(C(=O)/C=C/c2ccc(O)cc2O)cc1C | 50 nM | Active | 53% | inactive | 0.93 equiv | – | –
17 | COc1cc(-c2cc(=O)c3ccc4ccccc4c3o2)ccc1O | 40 nM | inactive | 19% | inactive | 0.2 equiv | – | –
18 | O=c1c(O)c(-c2ccc(O)c(O)c2)oc2c1ccc1ccccc12 | 90 nM | Active | 91% | inactive | 2.4 equiv | – | –
19 | CC(C)Oc1cc(-c2ccc(N3CCCC3)cc2)nc2ccccc12 | 500 nM | inactive | 67% | inactive | 0.27 equiv | – | –
20 | COc1cc(-c2cc(OC)c3ccccc3n2)ccc1O | 500 nM | inactive | 90% | inactive | 0.15 equiv | – | –
21 | CCOc1ccc(-c2cc(=O)c3ccc4ccccc4c3o2)cc1OCC | – | inactive | 2% | inactive | 0.2 equiv | – | Not Active

Row | Compound | EC50 (HT-22 [1]; [5]) | Activity (PC-12) | Activity (N9) | Activity (HT-22 [2]) | Activity [3] | Activity (HT-22 [4]) | EC50 (HT-22 [1]; ht-22)
22 | CCOc1ccc(-c2cc(OC)c3ccccc3n2)cc1OCC | – | inactive | 76% | inactive | 0.12 equiv | – | Not Active
23 | CCOc1ccc(/C=C/C(=O)c2cc(C)c(C)cc2O)cc1OCC | – | inactive | 56% | inactive | 0.09 equiv | – | Not Active
24 | Cc1cc2oc(-c3ccc(O)cc3O)c(O)c(=O)c2cc1C | > 500 nM | inactive | 0% | inactive | 1.56 equiv | – | –
25 | COc1cc(-c2oc3cc(C)c(C)cc3c(=O)c2O)ccc1OCc1ccccc1 | 170 nM | inactive | 14% | inactive | 0.27 equiv | – | –
26 | COc1cc(-c2ccc(N(C)C)cc2)nc2ccccc12 | 60 nM | inactive | 62% | inactive | 0.06 equiv | – | –
27 | COc1ccc(/C=C/C(=O)c2cc(C)c(C)cc2O)cc1O | 200 nM | inactive | 56% | inactive | 0.12 equiv | – | –
28 | Cc1cc2oc(-c3ccc(O)c(O)c3)cc(=O)c2cc1C | 250 nM | inactive | 93% | inactive | 0.27 equiv | – | –
29 | O=c1c(O)c(-c2ccc(N3CCCC3)cc2)oc2c1ccc1ccccc12 | 70 nM | Active | 26% | inactive | 1.44 equiv | – | –
30 | Cc1cc2oc(-c3ccc(O)cc3O)cc(=O)c2cc1C | > 500 nM | inactive | 5% | inactive | 0.15 equiv | – | –
31 | COc1ccc(-c2cc(OC)c3ccccc3n2)cc1O | – | inactive | 69% | inactive | 0.24 equiv | – | Not Active
32 | Cc1cc2oc(-c3ccc(N(C)C)cc3)cc(=O)c2cc1C | > 500 nM | inactive | 8% | inactive | 0 equiv | – | –
33 | CCOc1ccc(-c2cc(=O)c3cc(C)c(C)cc3o2)cc1OCC | – | inactive | 2% | inactive | 0.15 equiv | – | Not Active
34 | CCOc1ccc(-c2oc3cc(C)c(C)cc3c(=O)c2O)cc1OCC | 500 nM | inactive | 11% | inactive | 0.84 equiv | – | –
35 | Cc1cc2oc(-c3ccc(N4CCCC4)cc3)cc(=O)c2cc1C | > 500 nM | inactive | 2% | inactive | 0.12 equiv | – | –
36 | COc1cc(-c2ccc([N+](=O)[O-])c(O)c2)nc2ccccc12 | – | inactive | 25% | inactive | 0.18 equiv | – | Not Active
37 | COc1cc(-c2ccc(O)cc2O)nc2ccccc12 | > 500 nM | inactive | 84% | inactive | 0.05 equiv | – | –
38 | COc1cc(-c2cc(=O)c3cc(C)c(C)cc3o2)ccc1OCc1ccccc1 | 500 nM | inactive | 83% | inactive | 0.09 equiv | – | –
39 | O=c1cc(-c2ccc(N3CCCC3)cc2)oc2c1ccc1ccccc12 | 200 nM | inactive | 23% | inactive | 0.03 equiv | – | –
40 | COc1cc(-c2ccc(O)cc2)nc2ccccc12 | – | inactive | 4% | inactive | 0.81 equiv | – | Not Active
41 | CC(C)Oc1cc(-c2ccc(N(C)C)cc2)nc2ccccc12 | 50 nM | inactive | 71% | inactive | 0.15 equiv | – | –
